Measurements gathered from unrelated publications.
Compare with care: the assays were run in different laboratories.
DYRK1B: Dual specificity tyrosine-phosphorylation-regulated kinase 1B (DYRK1B, Homo sapiens, UniProt Q9Y463)
PTGS2: Prostaglandin G/H synthase 2 (PTGS2, Homo sapiens, UniProt P35354)

SMILES	target	read-out	action	method	tested at	endpoint	value
Cc1cnc(Nc2ccc(OCCN3CCCC3)cc2)nc1Nc1cccc(S(=O)(=O)NC(C)(C)C)c1	Bromodomain testis-specific protein, BD1 (BRDT, Homo sapiens, UniProt Q58F21)	thermal stability		DSF	10 µM	ΔTm	3.38 °C
Cc1cc2c(cc1N1C(=O)c3cccc4c(Cl)ccc(c34)C1=O)n(C)c(=O)n2C	Transcription intermediary factor 1-beta (TRIM28, Homo sapiens, UniProt Q13263)	thermal stability		DSF	10 µM	ΔTm	0.3 °C
O=C(O)c1ccc2c(c1)nc(Nc1cccc(F)c1)c1ccncc12	DYRK1B	enzyme activity	inhibitor	radiometric	1 µM	remaining activity	13%
O=C(O)c1ccc(O)cc1	PTGS2	enzyme activity	inhibitor		0.49 µg/mL	inhibition	19.4%
C[S+]([O-])c1ccc(-c2nc(-c3ccncc3)c(-c3ccc(F)cc3)[nH]2)cc1 (centres unmarked)	Bromodomain testis-specific protein, BD2 (BRDT, Homo sapiens, UniProt Q58F21)	thermal stability		DSF	10 µM	ΔTm	0.59 °C
O=c1cc(-c2ccc(O)cc2)oc2cc(O)cc(O)c12	PTGS2	enzyme activity	inhibitor		0.49 µg/mL	inhibition	16.4%
NS(=O)(=O)c1ccc(Nc2nc(-c3ccc(F)cc3)c3ccccc3n2)cc1	CREB-binding protein (CREBBP, Homo sapiens, UniProt Q92793)	binding		competition with immobilised ligand	1 µM	remaining binding	54%
O=C(O)c1ccc2c(c1)nc(Nc1ccc(F)c(Cl)c1)c1ncncc12	DYRK1B	enzyme activity	inhibitor	radiometric	1 µM	remaining activity	60%
